Results from different studies.
Compare with care: the assays were run in different laboratories.
Transmembrane protease serine 6: Transmembrane protease serine 6 (Homo sapiens, UniProt Q8IU80)
Palmitoyl-protein thioesterase 1: Palmitoyl-protein thioesterase 1 (Homo sapiens, UniProt P50897)

Structure (SMILES)	target	observed	mode	method	tested at	measurement	value
N=C(N)NCCC[C@H](NC(=O)[C@H](CC12CC3CC(CC(C3)C1)C2)NC(=O)[C@H](Cc1cscn1)NC(=O)CCc1ccccc1)C(=O)c1nc2ccccc2s1	Transmembrane protease serine 6	enzyme activity	inhibitor	–	0.1 µM	remaining activity	95%
O=C1C=C2CC3(O)COc4cc(O)ccc4C3=C2C=C1O (stereo not drawn)	Palmitoyl-protein thioesterase 1	enzyme activity	inhibitor	–	625 µM	inhibition	29.3%
C=CC(=O)N1CCC(COCC(=O)N2CCN(c3nc(-c4cnc(N)nc4C(F)F)nc(N4CCOC[C@@H]4C)n3)CC2)CC1	Protein kinase C delta type (PRKCD, Homo sapiens, UniProt Q05655)	binding	–	competition with immobilised ligand	1 µM	remaining binding	100%
CNc1ncc2c(/C=C/C(=O)N3CCC(OC)CC3)nn(Cc3cccc(C(F)(F)F)c3)c2n1	Cyclin-dependent kinase 6, with cyclin D2 (CDK6, Homo sapiens, UniProt Q00534)	enzyme activity	inhibitor	radiometric	1 µM	remaining activity	92%
COc1cc(-c2cncc3c2CN(C)Cc2cc(N4CCNCC4)ccc2-3)cc(OC)c1OC	Epidermal growth factor receptor (EGFR, Homo sapiens, UniProt P00533, L858R)	enzyme activity	inhibitor	–	1 µM	remaining activity	36%
CC(=O)O[C@@]12CO[C@@H]1C[C@H](O)[C@@]1(C)C(=O)[C@H](O)C3=C(C)[C@@H](OC(=O)[C@H](O)[C@@H](NC(=O)OC(C)(C)C)c4ccccc4)C[C@@](O)([C@@H](OC(=O)c4ccccc4)[C@H]21)C3(C)C	Palmitoyl-protein thioesterase 1	enzyme activity	inhibitor	–	125 µM	inhibition	10.3%
N=C(N)NCCC[C@H](NC(=O)[C@H](CC1CC1)NC(=O)[C@H](Cc1cscn1)NC(=O)CCc1ccccc1)C(=O)c1nc2ccccc2s1	Transmembrane protease serine 6	enzyme activity	inhibitor	–	0.1 µM	remaining activity	77%
NCCCCCC(=O)O	Palmitoyl-protein thioesterase 1	enzyme activity	inhibitor	–	312 µM	inhibition	17.1%
CCCC[C@H](NC(=O)[C@H](Cc1cscn1)NC(=O)CCc1ccccc1)C(=O)N[C@@H](CCCNC(=N)N)C(=O)c1nc2ccccc2s1	Transmembrane protease serine 6	enzyme activity	inhibitor	–	0.1 µM	remaining activity	22%
CC1CNC(=O)NC1=O (stereo not drawn)	Palmitoyl-protein thioesterase 1	enzyme activity	inhibitor	–	125 µM	inhibition	-1.19%
CC(C)[C@@H](CC(=O)N[C@@H](CCCNC(=N)N)C(=O)c1nc2ccccc2s1)NC(=O)[C@H](Cc1cscn1)NC(=O)CCc1ccccc1	Transmembrane protease serine 6	enzyme activity	inhibitor	–	0.1 µM	remaining activity	100%
Cc1cc([C@@H](C)Nc2ccccc2C(=O)O)c2nc(N3CCC(F)(F)CC3)c(C#N)c(=O)n2c1	Serine/threonine-protein kinase B-raf (BRAF, Homo sapiens, UniProt P15056)	binding	–	competition with immobilised ligand	10 µM	remaining binding	74%
COc1c(O)cc2c(c1O)[C@@H]1O[C@H](CO)[C@@H](O)[C@H](O)[C@H]1OC2=O	Palmitoyl-protein thioesterase 1	enzyme activity	inhibitor	–	125 µM	inhibition	7.04%
N=C(N)NCCC[C@H](NC(=O)[C@@H](NC(=O)[C@H](Cc1cscn1)NC(=O)CCc1ccccc1)C(c1ccccc1)c1ccccc1)C(=O)c1nc2ccccc2s1	Transmembrane protease serine 6	enzyme activity	inhibitor	–	0.1 µM	remaining activity	65%
Cc1ccc2c(-c3cc4c(CN5CCN(Cc6ccccn6)CC5)cnc(C)c4o3)cc(=O)oc2c1	Epidermal growth factor receptor (EGFR, Homo sapiens, UniProt P00533, L858R/T790M)	enzyme activity	inhibitor	ADP detection	1 µM	inhibition	65 to 75%
